Data on 6 molecules can be found in ChEMBL document CHEMBL3392966, “Antiproliferative activity of synthetic fatty acid amides from renewable resources” (Bioorg Med Chem, 2015).

As a reminder, the GI50 is the concentration that inhibits growth by half. Lower therefore signals greater sensitivity of the cells. Broadly, the TGI is the concentration giving total growth inhibition. One may read the LC50 as the concentration that kills 50% of the test population.

Series [1] concerns U-251. Kind of series: Antiproliferative activity against human U251 cells after 48 hrs by sulforhodamine B assay. To be noted: U-251, 48 h. The class given is functional. Summed up:
(§1)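 Tumor cells grown in RPMI 1640 with 5% fetal bovine serum, with penicillin/streptomycin in experimental cultures. Exposed in 96-well plates to samples in DMSO/RPMI at 0.25, 2.5, 25 and 250 µg/mL, 37 °C, 5% CO2, 48 h. Fixed with 50% trichloroacetic acid before (T0) and after treatment, protein stained with sulforhodamine B and read at 540 nm. GI50, TGI and LC50 in µg/mL from dose-response curves by non-linear regression.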
A general note: Sulforhodamine B stains cellular protein and so reports cell mass.

In series [2] the test system is MCF7. Put plainly: Antiproliferative activity against human MCF7 cells after 48 hrs by sulforhodamine B assay. To be noted: MCF7, 48 h. The class given is functional. In short, it runs like this:
as §1

In series [3] the test system is NCI/ADR-RES. Put plainly: Antiproliferative activity against human NCI/ADR-RES cells assessed as tumor growth inhibition after 48 hrs by sulforhodamine B assay. The class given is functional. In short, it runs like this: as §1
The subject of series [4] is NCI-H460. Kind of series: Antiproliferative activity against human NCI-H460 cells after 48 hrs by sulforhodamine B assay. The class given is functional. To be noted: NCI-H460, 48 h. Summed up: as §1
Series [5] relates to HaCaT. Kind of series: Cytotoxicity against human HaCaT cells assessed as tumor growth inhibition after 48 hrs by sulforhodamine B assay. The class given is cell-based. In short, it runs like this: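 Non-tumor lines (human HaCaT keratinocytes; Vero) in RPMI 1640 with 5% FBS, with penicillin/streptomycin added to experimental cultures. 48 h exposure at 0.25–250 µg/mL (DMSO/RPMI), 37 °C, 5% CO2. TCA fixation at time zero and at end, sulforhodamine B protein stain, absorbance 540 nm. TGI (total growth inhibition) from non-linear regression of the dose-response curve.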

The nature of series [6]: Antiproliferative activity against human OVCAR3 cells assessed as tumor growth inhibition after 48 hrs by sulforhodamine B assay. The conditions noted are these: OVCAR-3, 48 h. The class given is functional. In short, it runs like this: as §1
Series [7] concerns U-251. Kind of series: Antiproliferative activity against human U251 cells assessed as tumor growth inhibition after 48 hrs by sulforhodamine B assay. The class given is functional. The conditions noted are these: U-251, 48 h. Summed up:
as §1

Series [8] concerns NCI-H460. Put plainly: Antiproliferative activity against human NCI-H460 cells assessed as tumor growth inhibition after 48 hrs by sulforhodamine B assay. The class given is functional. The conditions noted are these: NCI-H460, 48 h. Summed up:
as §1

The nature of series [9]: Antiproliferative activity against human PC3 cells after 48 hrs by sulforhodamine B assay. The conditions noted are these: PC-3, 48 h. The class given is functional. In short, it runs like this: as §1
Series [10] deals with 786-0. Put plainly: Antiproliferative activity against human 786-0 cells after 48 hrs by sulforhodamine B assay. The class given is functional. To be noted: 786-0, 48 h. In short, it runs like this: as §1
The nature of series [11]: Antiproliferative activity against human OVCAR3 cells after 48 hrs by sulforhodamine B assay. The conditions noted are these: OVCAR-3, 48 h. The class given is functional. Summed up:
as §1

The nature of series [12]: Antiproliferative activity against human PC3 cells assessed as tumor growth inhibition after 48 hrs by sulforhodamine B assay. The class given is functional. The conditions noted are these: PC-3, 48 h. Summed up: as §1
Series [13] concerns NCI/ADR-RES. Put plainly: Antiproliferative activity against human NCI/ADR-RES cells after 48 hrs by sulforhodamine B assay. The class given is functional. Summed up:
as §1

In series [14] the test system is HaCaT. Kind of series: Cytotoxicity against human HaCaT cells after 48 hrs by sulforhodamine B assay. The class given is cell-based.
In series [15] the test system is 786-0. Put plainly: Antiproliferative activity against human 786-0 cells assessed as tumor growth inhibition after 48 hrs by sulforhodamine B assay. The class given is functional. To be noted: 786-0, 48 h. Summed up:
as §1

The test system of series [16] is MCF7. Put plainly: Antiproliferative activity against human MCF7 cells assessed as tumor growth inhibition after 48 hrs by sulforhodamine B assay. The class given is functional. To be noted: MCF7, 48 h. In short, it runs like this: as §1

Converted amounts (≈) assume the structure as drawn.

Take `CCCCCCCC/C=C\CCCCCCCC(=O)NCCO` [OLEOYLETHANOLAMIDE]: the GI50 in the series with U-251 [1] was found to be 27.3 µg/mL (≈ 83.9 µM); in the series with MCF7 [2], 25.9 µg/mL (≈ 79.6 µM); in the series on NCI-H460 [4], 36.5 µg/mL (≈ 112 µM); in series [9] it was 16.9 µg/mL (≈ 51.9 µM); in the series with 786-0 [10] it was 35.4 µg/mL (≈ 109 µM); in series [11], 35.4 µg/mL (≈ 109 µM). Halving of growth in the series with NCI/ADR-RES [13] (GI50) required 9.1 µg/mL (≈ 28 µM). The TGI amounted to 39.5 µg/mL (≈ 121 µM) with NCI/ADR-RES [3]; 53.5 µg/mL (≈ 164 µM) in the series with HaCaT [5]; 71.7 µg/mL (≈ 220 µM) in series [6]; 51.3 µg/mL (≈ 158 µM) in the series on U-251 [7]; 81 µg/mL (≈ 249 µM) with NCI-H460 [8]; 44.2 µg/mL (≈ 136 µM) in [12]. The concentration for total growth inhibition (TGI) in the series on 786-0 [15] was determined as 64.6 µg/mL (≈ 198 µM); in the series with MCF7 [16] it was 66.7 µg/mL (≈ 205 µM). Besides, in the series on HaCaT [14], the LC50 is 14.4 µg/mL (≈ 44.2 µM).

Turning to `CCCCCCCC/C=C\CCCCCCCC(=O)N1CCOCC1`, the GI50 in the series on U-251 [1] came to 2.8 µg/mL (≈ 7.96 µM); with MCF7 [2] it was 4.9 µg/mL (≈ 13.9 µM); in the series on NCI-H460 [4], 7.9 µg/mL (≈ 22.5 µM); in [9] it was 5.2 µg/mL (≈ 14.8 µM); in the series on 786-0 [10] it was 4.5 µg/mL (≈ 12.8 µM); in series [11] it was 4.9 µg/mL (≈ 13.9 µM). The molecule further gave a GI50 in the series on NCI/ADR-RES [13] of 3.3 µg/mL (≈ 9.39 µM). For the same molecule, the TGI in the series on NCI/ADR-RES [3] stood at 10.6 µg/mL (≈ 30.2 µM); in the series on HaCaT [5], 23.2 µg/mL (≈ 66 µM); in series [6], 13.9 µg/mL (≈ 39.5 µM); in the series with U-251 [7], 6.6 µg/mL (≈ 18.8 µM); in the series on NCI-H460 [8], 34.7 µg/mL (≈ 98.7 µM); in series [12] it was 14.8 µg/mL (≈ 42.1 µM). Besides, the TGI with 786-0 [15] is 11.2 µg/mL (≈ 31.9 µM); in the series with MCF7 [16], 13.1 µg/mL (≈ 37.3 µM). This molecule displayed an LC50 in the series with HaCaT [14] of 5.3 µg/mL (≈ 15.1 µM).

For the molecule `CCCCC/C=C\C/C=C\CCCCCCCC(=O)N1CCCCC1`, the GI50 with U-251 [1] stood at 44.2 µg/mL (≈ 127 µM); in the series on MCF7 [2] it was 22.1 µg/mL (≈ 63.6 µM); in the series on NCI-H460 [4] it was 29.1 µg/mL (≈ 83.7 µM); in series [9], 53.6 µg/mL (≈ 154 µM); in the series on 786-0 [10] it was 58.4 µg/mL (≈ 168 µM); in series [11], 48.9 µg/mL (≈ 141 µM). Besides, in the series on NCI/ADR-RES [13], growth was halved (GI50) at 63.2 µg/mL (≈ 182 µM). Also, the TGI with NCI/ADR-RES [3] was found to be 63.2 µg/mL (≈ 182 µM); with HaCaT [5], 30.5 µg/mL (≈ 87.7 µM); in [6], 58.4 µg/mL (≈ 168 µM); in the series on U-251 [7], 22.1 µg/mL (≈ 63.6 µM); with NCI-H460 [8], 53.6 µg/mL (≈ 154 µM); in [12], 48.9 µg/mL (≈ 141 µM). Besides, the TGI was 29.1 µg/mL (≈ 83.7 µM) in the series on 786-0 [15] and 44.2 µg/mL (≈ 127 µM) with MCF7 [16]. Besides, the LC50 in the series with HaCaT [14] came out at 4.2 µg/mL (≈ 12.1 µM).

For `CCCCCCCCCCCCCCCCCC(=O)N1CCCC1`, the GI50 in the series with U-251 [1] worked out at 8 µg/mL (≈ 23.7 µM); in the series on MCF7 [2] it was 7.4 µg/mL (≈ 21.9 µM); with NCI-H460 [4], 10.8 µg/mL (≈ 32 µM); in series [9], 9.4 µg/mL (≈ 27.8 µM); with 786-0 [10], 14 µg/mL (≈ 41.5 µM); in series [11] it was 7.3 µg/mL (≈ 21.6 µM). In the series with NCI/ADR-RES [13], this molecule had a GI50 of 7.1 µg/mL (≈ 21 µM). For the same molecule, the TGI in the series on NCI/ADR-RES [3] is 43.5 µg/mL (≈ 129 µM); in the series on HaCaT [5] it was 27.4 µg/mL (≈ 81.2 µM); in [6], 68.5 µg/mL (≈ 203 µM); with U-251 [7] it was 32.5 µg/mL (≈ 96.3 µM); with NCI-H460 [8], 56.8 µg/mL (≈ 168 µM); in series [12] it was 36 µg/mL (≈ 107 µM). Besides, the TGI in the series on 786-0 [15] stood at 48.4 µg/mL (≈ 143 µM); in the series with MCF7 [16], 39.9 µg/mL (≈ 118 µM). The LC50 in the series on HaCaT [14] amounted to 6.3 µg/mL (≈ 18.7 µM).

`CCCCCC[C@@H](O)C/C=C\CCCCCCCC(=O)N1CCCCC1`: the 50% growth inhibitory concentration (GI50) in the series with U-251 [1] was 14.8 µg/mL (≈ 40.5 µM); in the series on MCF7 [2] it was 6.3 µg/mL (≈ 17.2 µM); in the series on NCI-H460 [4], 10.7 µg/mL (≈ 29.3 µM); in series [9] it was 23.3 µg/mL (≈ 63.7 µM); in the series on 786-0 [10], 24.2 µg/mL (≈ 66.2 µM); in series [11] it was 16.6 µg/mL (≈ 45.4 µM). In the series with NCI/ADR-RES [13], this molecule gave a 50% growth inhibitory concentration (GI50) of 22.7 µg/mL (≈ 62.1 µM). Also, the TGI turned out to be 22.7 µg/mL (≈ 62.1 µM) in the series with NCI/ADR-RES [3]; 12.8 µg/mL (≈ 35 µM) in the series on HaCaT [5]; 24.2 µg/mL (≈ 66.2 µM) in series [6]; 6.3 µg/mL (≈ 17.2 µM) in the series on U-251 [7]; 23.3 µg/mL (≈ 63.7 µM) with NCI-H460 [8]; 16.6 µg/mL (≈ 45.4 µM) in series [12]. Besides, the concentration for total growth inhibition (TGI) is 10.7 µg/mL (≈ 29.3 µM) in the series on 786-0 [15] and 14.8 µg/mL (≈ 40.5 µM) with MCF7 [16]. This molecule also gave an LC50 in the series with HaCaT [14] of 2.6 µg/mL (≈ 7.11 µM).

On to `CCCCCCCC/C=C\CCCCCCCC(=O)N1CCCCC1`, for which the GI50 is 6.7 µg/mL (≈ 19.2 µM) with U-251 [1]; 7.6 µg/mL (≈ 21.7 µM) in the series on MCF7 [2]; 23 µg/mL (≈ 65.8 µM) in the series with NCI-H460 [4]; 8.7 µg/mL (≈ 24.9 µM) in [9]; 10.6 µg/mL (≈ 30.3 µM) in the series with 786-0 [10]; 9.3 µg/mL (≈ 26.6 µM) in series [11]. In the series with NCI/ADR-RES [13], this molecule gave a GI50 of 7.7 µg/mL (≈ 22 µM). Further, the TGI with NCI/ADR-RES [3] is 47.4 µg/mL (≈ 136 µM); in the series on HaCaT [5], 47.9 µg/mL (≈ 137 µM); in [6], 35.4 µg/mL (≈ 101 µM); with U-251 [7], 25 µg/mL (≈ 71.5 µM); in the series on NCI-H460 [8], 40.7 µg/mL (≈ 116 µM); in series [12], 31.8 µg/mL (≈ 91 µM). Also, the TGI with 786-0 [15] worked out at 40.7 µg/mL (≈ 116 µM); in the series on MCF7 [16], 33.3 µg/mL (≈ 95.3 µM). In addition, in the series with HaCaT [14], the LC50 came out at 7.7 µg/mL (≈ 22 µM).
